# Measurements as given in ChEMBL document CHEMBL1275441, “Effect of impaired renal function on the pharmacokinetics of tomopenem (RO4908463/CS-023), a novel carbapenem” (Antimicrob Agents Chemother, 2008).
# Columns and labels:
# Homo sapiens [1] = assay: Drug metabolism in human with creatinine clearance of =< 30 ml/min assessed as RO4957463 apparent half life at 1500 mg, iv administered as single dose; assay type: ADME, organism-based; conditions: in vivo
# Procedure, shortened: (§1)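 Single 1,500 mg i.v. infusion over 60 min, eight subjects per renal-function group (creatinine clearance by Cockcroft-Gault at screening). Blood was sampled predose and at 1–48 h, and the plasma was stabilized 1:1 with 0.5 M MOPS pH 6.0, kept from light and frozen at −70°C. Parent and metabolite were measured by a validated bioanalytical method. Noncompartmental analysis: t1/2 = ln2/λz from ≥3 terminal points, Cmax/Tmax from raw data, ratio = AUC∞ metabolite/parent.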
# Homo sapiens [2] = assay: Drug metabolism in human with creatinine clearance of =< 30 ml/min assessed as RO4957463 AUC (infinity) at 1500 mg, iv administered as single dose measured after 60 mins; assay type: ADME, organism-based; parameters: dose 1500 mg, time infinity, route intravenous; conditions: in vivo, 1 h; procedure, shortened: as §1
# Homo sapiens [3] = assay: Ratio of RO4957463 AUC (infinity) to compound AUC (infinity) in human with creatinine clearance of => 80 ml/min at 1500 mg, iv administered as single dose measured after 60 mins; assay type: ADME, organism-based; conditions: in vivo, 1 h; procedure, shortened: as §1
# Homo sapiens [4] = assay: Ratio of RO4957463 AUC (infinity) to compound AUC (infinity) in human with creatinine clearance of 50-79 ml/min at 1500 mg, iv administered as single dose measured after 60 mins; assay type: ADME, organism-based; conditions: in vivo, 1 h; procedure, shortened: as §1
# Homo sapiens [5] = assay: Ratio of RO4957463 AUC (infinity) to compound AUC (infinity)) in human with creatinine clearance of =< 30 ml/min at 1500 mg, iv administered as single dose measured after 60 mins; assay type: ADME, organism-based; conditions: in vivo, 1 h; procedure, shortened: as §1
# [6] = Renal clearance in human with creatinine clearance of => 80 ml/min at 1500 mg, iv administered as single dose after 24 hrs; assay type: ADME, organism-based, Kidney; conditions: in vivo, read-out: CL_renal (converted)
# Procedure, shortened: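 Single 1,500 mg i.v. infusion over 60 min, with 8 subjects per renal-function group (CL_CR by Cockcroft-Gault at screening). Urine was collected at 0–6, 6–12 and 12–24 h, volume and pH recorded, and aliquots mixed 1:1 with 0.5 M MOPS. Samples were frozen at −70°C, protected from light, and assayed by a validated method. CL_R = A_e24/AUC₂₄.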
# [7] = Renal clearance in human with creatinine clearance of 30-49 ml/min at 1500 mg, iv administered as single dose after 24 hrs; assay type: ADME, organism-based, Kidney; conditions: in vivo, read-out: CL_renal (converted)
# Procedure, shortened: (§2)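 After a single 1,500 mg i.v. infusion over 60 min, urine was collected 0–6, 6–12 and 12–24 h post-dose, with volume and pH recorded. Aliquots were mixed 1:1 with 0.5 M MOPS, protected from light and frozen at −70°C. Parent and metabolite were assayed by a validated method. CLR = Ae24/plasma AUC24. n = 8 per group, mean ± SD.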
# Homo sapiens [8] = assay: Drug excretion in human with creatinine clearance of 50-79 ml/min at 1500 mg, iv administered as single dose after 24 hrs; assay type: ADME, organism-based; conditions: in vivo; procedure, shortened: as §2
# Homo sapiens [9] = assay: Drug excretion in human with creatinine clearance of 30-49 ml/min at 1500 mg, iv administered as single dose after 24 hrs; assay type: ADME, organism-based; conditions: in vivo; procedure, shortened: as §2
# Homo sapiens [10] = assay: Drug excretion in human with creatinine clearance of =< 30 ml/min at 1500 mg, iv administered as single dose after 24 hrs; assay type: ADME, organism-based; conditions: in vivo; procedure, shortened: as §2
# [11] = Dose normalized excretion in human with creatinine clearance of 30-49 ml/min at 1500 mg, iv administered as single dose after 24 hrs; assay type: ADME, organism-based; conditions: in vivo, read-out: Activity; procedure, shortened: as §2
# [12] = Dose normalized excretion in human with creatinine clearance of =< 30 ml/min at 1500 mg, iv administered as single dose after 24 hrs; assay type: ADME, organism-based; conditions: in vivo, read-out: Activity; procedure, shortened: as §2
# [13] = Cmax in human with creatinine clearance of => 80 ml/min at 1500 mg, iv administered as single dose measured after 60 mins; assay type: ADME, organism-based; parameters: dose 1500 mg, route intravenous; conditions: in vivo; procedure, shortened: as §1
# [14] = Cmax in human with creatinine clearance of =< 30 ml/min at 1500 mg, iv administered as single dose measured after 60 mins; assay type: ADME, organism-based; parameters: dose 1500 mg, route intravenous; conditions: in vivo; procedure, shortened: as §1
# [15] = Tmax in human with creatinine clearance of 50-79 ml/min at 1500 mg, iv administered as single dose; assay type: ADME, organism-based; conditions: in vivo
# Procedure, shortened: (§3)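 Eight subjects per CL_CR group (Cockcroft-Gault) received 1,500 mg i.v. over 60 min. Plasma was sampled predose and from 1 to 48 h, mixed with equal-volume 0.5 M MOPS pH 6.0, frozen at −70°C light-protected, and assayed by a validated method. Parameters were derived noncompartmentally from actual times, with T_max taken from raw data as a median and CL/V_ss as means ± SD.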
# [16] = Apparent half-life in human with creatinine clearance of => 80 ml/min at 1500 mg, iv administered as single dose; assay type: ADME, organism-based; conditions: in vivo; procedure, shortened: as §1
# [17] = Apparent half-life in human with creatinine clearance of 50-79 ml/min at 1500 mg, iv administered as single dose; assay type: ADME, organism-based; conditions: in vivo; procedure, shortened: as §1
# [18] = Apparent half-life in human with creatinine clearance of 30-49 ml/min at 1500 mg, iv administered as single dose; assay type: ADME, organism-based; conditions: in vivo; procedure, shortened: as §1
# [19] = Apparent half-life in human with creatinine clearance of =< 30 ml/min at 1500 mg, iv administered as single dose; assay type: ADME, organism-based; conditions: in vivo; procedure, shortened: as §1
# [20] = AUC (infinity) in human with creatinine clearance of 30-49 ml/min at 1500 mg, iv administered as single dose measured after 60 mins; assay type: ADME, organism-based; parameters: dose 1500 mg, route intravenous, time infinity; conditions: plasma; procedure, shortened: as §1
# [21] = Volume of distribution at steady state in human with creatinine clearance of => 80 ml/min at 1500 mg, iv administered as single dose measured after 60 mins; assay type: ADME, organism-based; conditions: in vivo, read-out: Vdss; procedure, shortened: as §3
# [22] = Volume of distribution at steady state in human with creatinine clearance of 30-49 ml/min at 1500 mg, iv administered as single dose measured after 60 mins; assay type: ADME, organism-based; conditions: in vivo, read-out: Vdss; procedure, shortened: as §3
# [23] = Volume of distribution at steady state in human with creatinine clearance of =< 30 ml/min at 1500 mg, iv administered as single dose measured after 60 mins; assay type: ADME, organism-based; conditions: in vivo, read-out: Vdss; procedure, shortened: as §3
# [24] = Total clearance in human with creatinine clearance of => 80 ml/min at 1500 mg, iv administered as single dose measured after 60 mins; assay type: ADME, organism-based; conditions: in vivo; procedure, shortened: as §3
# [25] = Total clearance in human with creatinine clearance of 30-49 ml/min at 1500 mg, iv administered as single dose measured after 60 mins; assay type: ADME, organism-based; conditions: in vivo; procedure, shortened: as §3
# Homo sapiens [26] = assay: Drug metabolism in human with creatinine clearance of 50-79 ml/min assessed as RO4957463 Cmax at 1500 mg, iv administered as single dose measured after 60 mins; assay type: ADME, organism-based; parameters: dose 1500 mg, route intravenous; conditions: in vivo, 1 h; procedure, shortened: as §1
# Homo sapiens [27] = assay: Drug metabolism in human with creatinine clearance of 50-79 ml/min assessed as RO4957463 apparent half life at 1500 mg, iv administered as single dose; assay type: ADME, organism-based; conditions: in vivo; procedure, shortened: as §1
smiles,measurement,setting,value
C[C@@H](O)[C@H]1C(=O)N2C(C(=O)O)=C(S[C@H]3C[C@@H](C(=O)N4CC[C@H](NC(=O)CNC(=N)N)C4)N(C)C3)[C@H](C)[C@H]12 [TOMOPENEM],t1/2,Homo sapiens [1],25.3 h
same,AUC,Homo sapiens [2],490 µg·h/mL
same,Ratio,Homo sapiens [3],0.1
same,Ratio,Homo sapiens [4],0.12
same,Ratio,Homo sapiens [5],0.49
same,CL renal at 24 h,[6],77.2 mL/min
same,CL renal at 24 h,[7],33 mL/min
same,Activity,Homo sapiens [8],1090 mg
same,Activity,Homo sapiens [9],939 mg
same,Activity,Homo sapiens [10],618 mg
same,dose excreted at 24 h,[11],62.6%
same,dose excreted at 24 h,[12],41.2%
same,Cmax,[13],81.4 µg/mL
same,Cmax,[14],116 µg/mL
same,Tmax,[15],1 h
same,half-life,[16],2.23 h
same,half-life,[17],3 h
same,half-life,[18],4.59 h
same,half-life,[19],7.94 h
same,AUC(0-inf),[20],517 µg·h/mL
same,Vd,[21],18.8 L
same,Vd,[22],17.2 L
same,Vd,[23],16.4 L
same,clearance,[24],135 mL/min
same,clearance,[25],51 mL/min
same,Cmax,Homo sapiens [26],4.31 µg/mL
same,t1/2,Homo sapiens [27],5.02 h
